Laboratory results: PubChem BioAssay AID602319 (The Scripps Research Institute Molecular Screening Center, 2012)
Active and inactive are the calls of the source.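 The calls were made as follows: active = inhibition of at least 50% at 0.01 µM compound; inactive = the rest.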

Target: Monoacylglycerol lipase ABHD6 (Mus musculus) (UniProt Q8R2Y0)
Test: ABHD6 inhibition in mouse proteome, late-stage follow-up, selectivity assay for DAGLb inhibitor project, biochemical, gel-based competitive ABPP, fluorescence, in vitro (AID 602319)
Details: Neuro-2A membrane proteome, HT-01 probe, stronger effect = higher value
Procedure, shortened: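 Measure: % inhibition relative to DMSO control; Test system: Neuro-2A mouse neuroblastoma membrane proteome with endogenous ABHD6; Quantity: proteome 1 mg/mL; Control set: DMSO vehicle high, gel background low; Technique: SDS-PAGE with in-gel fluorescence scan, band integrated optical density; Times: compound preincubation 30 min, probe labelling 30 min, 37 °C; Buffer or medium: DPBS.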

Monoacylglycerol lipase ABHD6 (Mus musculus), sequence (Q8R2Y0 whole entry, looked up): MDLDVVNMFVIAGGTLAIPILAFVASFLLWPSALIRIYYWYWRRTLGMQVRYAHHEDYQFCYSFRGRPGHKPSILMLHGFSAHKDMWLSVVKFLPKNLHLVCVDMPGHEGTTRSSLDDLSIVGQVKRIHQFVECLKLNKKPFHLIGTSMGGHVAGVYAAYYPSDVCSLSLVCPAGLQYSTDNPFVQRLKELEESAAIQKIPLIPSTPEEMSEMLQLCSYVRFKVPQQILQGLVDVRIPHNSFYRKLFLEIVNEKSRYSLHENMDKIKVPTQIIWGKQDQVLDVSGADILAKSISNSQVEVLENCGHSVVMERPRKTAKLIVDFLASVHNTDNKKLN

| inhibition (ABHD6 inhibition, at 0.001 µM) [%] | inhibition (at 0.01 µM) | SMILES |
| --- | --- | --- |
| 78 | 100% | COc1ccccc1-c1ccc(-c2cn(C(=O)N3CCC(Cc4ccccc4)CC3)nn2)cc1 |
| 17 | 27% (inactive) | NC(=O)c1ccc(-c2ccc(-c3cn(C(=O)N4CCCCC4c4ccccc4)nn3)cc2)cc1 (centres undefined) |
| 53 | 100% | COc1ccccc1-c1ccc(-c2cn(C(=O)N3CCCC(Cc4ccccc4)C3)nn2)cc1 (centres undefined) |
| 18 | 47% (inactive) | O=C(N1CCCCC1c1ccccc1)n1cc(-c2ccc(-c3ccc(CO)cc3)cc2)nn1 (centres undefined) |
| 8 | 18% (inactive) | COc1ccc(-c2ccc(-c3cn(C(=O)N4CCCCC4c4ccccc4)nn3)cc2)cc1 (centres undefined) |
| 21 | 40% (inactive) | O=C(N1CCCCC1CCc1ccccc1)n1cc(-c2ccc(-c3ccccc3)cc2)nn1 (centres undefined) |
| 9 | 79% | O=C(c1ccc(-c2ccc(-c3cn(C(=O)N4CCCCC4Cc4ccccc4)nn3)cc2)cc1)N1CCCCC1 (centres undefined) |
| 35 | 94% | O=C(c1ccc(-c2ccc(-c3cn(C(=O)N4CCCCC4c4ccccc4)nn3)cc2)cc1)N1CCCCC1 (centres undefined) |
| 27 | 70% | COc1ccccc1-c1ccc(-c2cn(C(=O)N3CCCCC3CCc3ccccc3)nn2)cc1 (centres undefined) |
| 18 | 66% | O=C(N1CCCCC1c1ccccc1)n1cc(-c2ccc(-c3ccccc3)cc2)nn1 (centres undefined) |
| 7 | 10% (inactive) | O=C(O)c1ccc(-c2ccc(-c3cn(C(=O)N4CCCCC4CCc4ccccc4)nn3)cc2)cc1 (centres undefined) |
| 41 | 90% | O=C(N1CCCCC1Cc1ccccc1)n1cc(-c2ccc(-c3cccc(CO)c3)cc2)nn1 (centres undefined) |
| 32 | 90% | COc1ccccc1-c1ccc(-c2cn(C(=O)N3CCCCC3c3ccccc3)nn2)cc1 (centres undefined) |
| 33 | 94% | O=C(O)c1cccc(-c2ccc(-c3cn(C(=O)N4CCCCC4CCc4ccccc4)nn3)cc2)c1 (centres undefined) |
| 32 | 47% (inactive) | O=C(N1CCCCC1c1ccccc1)n1cc(C(O)(c2ccccc2)c2ccccc2)nn1 (centres undefined) |
| 38 | 98% | O=C(N1CCCCC1c1ccccc1)n1cc(-c2ccc(-c3ccccc3CO)cc2)nn1 (centres undefined) |
| 36 | 100% | O=C(O)c1cccc(-c2ccc(-c3cn(C(=O)N4CCCCC4c4ccccc4)nn3)cc2)c1 (centres undefined) |
